Results reported in ChEMBL document CHEMBL1124235, “3-Phenoxypyridine 1-oxides as anticonvulsant agents” (1988).
The source made the active and inactive calls. No cut-off for these calls is given here.

Experiments:
[1] = tested on: Mus musculus; assay: Dose required to protect Mice against tonic extension produced by maximal electroshock (MES) at 30 min post administration; assay type: functional; conditions: 0.5 h, read-out: MED
In short: (§1)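 Male Swiss-Webster mice (25–32 g), with food and water before testing, were dosed ip, the compound being in water or suspended in 0.29% Methocel. Doses were counted as free base, at levels of 10, 30, 100, 300 or >300 mg/kg, with n = 5. At 30 min, 90 mA, 1 ms monophasic pulses at 100 Hz were given through ear clips for 0.2 s. Value is the lowest dose protecting ≥2 mice from tonic hind-limb extension.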

[2] = tested on: Mus musculus; assay: Dose at which mouse exhibited ataxia using the inverted screen procedure at 30 min post administration; assay type: functional
In short: (§2)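 Mice (n = 5 per dose) were scored 30 min after dosing at levels of 10, 30, 100, 300 or >300 mg/kg. They were placed on an inverted wire-mesh square, and impaired mice fall off.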

[3] = tested on: Mus musculus; assay: Number of mice falling from an inverted wire mesh during a 1-min test period 20 min after ip administration at a dose of 10 mg/Kg in ataxia (inverted screen test); - denotes 'no animals fell'; assay type: functional, organism-based
In short: (§3)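 Mice were dosed ip and placed on an inverted wire mesh 20 min after injection, for a 1-min test. The number of mice that fell per dose group was counted, and a dash means none fell.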

[4] = tested on: Mus musculus; assay: Increase in spontaneous locomotion activity after intraperitoneal administration in mice at a dose of 100 mg/Kg; assay type: functional
In short: (§4)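 After ip injection, spontaneous locomotor activity was recorded automatically over a 1-h period beginning 20 min after dosing, with nine or more mice per dose group. Values are percent change from saline-treated mice.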

[5] = tested on: Mus musculus; assay: Increase in spontaneous locomotion activity after intraperitoneal administration in mice at a dose of 30 mg/Kg; assay type: functional; in short: as §4
[6] = tested on: Mus musculus; assay: Number of mice falling from an inverted wire mesh during a 1-min test period 20 min after ip administration at a dose of 30 mg/Kg in ataxia (inverted screen test); - denotes 'no animals fell'; assay type: functional, organism-based; in short: as §3
[7] = tested on: Mus musculus; assay: Number of mice falling from an inverted wire mesh during a 1-min test period 20 min after ip administration at a dose of 100 mg/Kg in ataxia (inverted screen test); 2/9; assay type: functional; in short: as §3
[8] = tested on: Mus musculus; assay: Increase in spontaneous locomotion activity after intraperitoneal administration in mice at a dose of 10 mg/Kg; assay type: functional; in short: as §4
[9] = tested on: Mus musculus; assay: Number of mice falling from an inverted wire mesh during a 1-min test period 20 min after ip administration at given dose in ataxia (inverted screen test) at 100 mg/kg; - denotes 'no animals fell'; assay type: functional, organism-based; design: dose 100 mg/kg; in short: as §3
[10] = tested on: Mus musculus; assay: Increase in spontaneous locomotion activity after intraperitoneal administration in mice; at 100 mg/kg; assay type: functional; in short: as §4
[11] = tested on: Mus musculus; assay: Increase in spontaneous locomotion activity after intraperitoneal administration in mice; 40 mg/kg; assay type: functional; in short: as §4
[12] = tested on: Mus musculus; assay: Number of mice falling from an inverted wire mesh during a 1-min test period 20 min after ip administration at given dose in ataxia (inverted screen test) at 40 mg/kg; - denotes 'no animals fell'; assay type: functional, organism-based; design: dose 40 mg/kg; in short: as §3
[13] = tested on: Mus musculus; assay: Increase in spontaneous locomotion activity after intraperitoneal administration in mice at 10 mg/kg; no change; assay type: functional, organism-based; design: dose 10 mg/kg; in short: as §4
[14] = tested on: Mus musculus; assay: Number of mice falling from an inverted wire mesh during a 1-min test period 20 min after ip administration at given dose in ataxia (inverted screen test) at 10 mg/kg; - denotes 'no animals fell'; assay type: functional, organism-based; design: dose 10 mg/kg; in short: as §3
[15] = tested on: Mus musculus; assay: Increase in spontaneous locomotion activity after intraperitoneal administration in mice at 20 mg/kg; assay type: functional; in short: as §4
[16] = tested on: Mus musculus; assay: Number of mice falling from an inverted wire mesh during a 1-min test period 20 min after ip administration at given dose in ataxia (inverted screen test) at 20 mg/kg; - denotes 'no animals fell'; assay type: functional, organism-based; design: dose 20 mg/kg; in short: as §3
[17] = tested on: Mus musculus; assay: Number of mice falling from an inverted wire mesh during a 1-min test period 20 min after ip administration at a dose of 100 mg/Kg in ataxia (inverted screen test); - denotes 'no animals fell'; assay type: functional, organism-based; in short: as §3
[18] = tested on: Mus musculus; assay: Number of mice falling from an inverted wire mesh during a 1-min test period 20 min after ip administration at a dose of 100 mg/Kg in ataxia (inverted screen test); 3/9; assay type: functional; in short: as §3
[19] = tested on: Mus musculus; assay: Dose required to protect Mice against tonic extension produced by maximal electroshock (MES) at 30 min post administration.; assay type: functional; conditions: 0.5 h, read-out: MED; in short: as §1
[20] = tested on: Mus musculus; assay: Dose at which mouse exhibited ataxia using the inverted screen procedure at 30 min post administration.; assay type: functional; in short: as §2
[21] = tested on: Mus musculus; assay: Number of mice falling from an inverted wire mesh during a 1-min test period 20 min after ip administration at a dose of 30 mg/Kg in ataxia (inverted screen test); 1/9; assay type: functional; in short: as §3
[22] = tested on: Mus musculus; assay: Number of mice falling from an inverted wire mesh during a 1-min test period 20 min after ip administration at a dose of 10 mg/Kg in ataxia (inverted screen test ); - denotes 'no animals fell'; assay type: functional, organism-based; in short: as §3

Compound	minimal effective dose [1]	MAD [2]	Change [4]	Change [5]	Change [8]	further results
Cc1ccc(Oc2c[n+]([O-])ccc2C)cc1	300 mg/kg	300 mg/kg				
Cc1c(Oc2ccccc2)ccc[n+]1[O-]	300 mg/kg	300 mg/kg	184%	25%	48%	Activity [3]: Not toxic; Activity [6]: Not toxic; Activity [7]: 2
O=S(=O)(O)O.c1ccc(Oc2cccnc2)cc1	100 mg/kg	300 mg/kg				Activity [9]: Not toxic; Change [10]: 15%; Change [11]: 53%; Activity [12]: Not toxic; Activity [13]: inactive; Activity [14]: Not toxic; Change [15]: 28%; Activity [16]: Not toxic
Cc1cc(Oc2ccccc2)c[n+]([O-])c1	100 mg/kg	300 mg/kg	228%	186%	87%	Activity [3]: Not toxic; Activity [6]: Not toxic; Activity [17]: Not toxic
O=Cc1cc[n+]([O-])cc1Oc1ccccc1	300 mg/kg	>300 mg/kg				
O=c1c2ccccc2oc2c[n+]([O-])ccc12	> 300 mg/kg	300 mg/kg				
CCc1cc[n+]([O-])cc1Oc1ccccc1	30 mg/kg	100 mg/kg				
Cc1ccc(Oc2ccccc2)c[n+]1[O-]			134%	96%	32%	Activity [18]: 3; Activity [3]: Not toxic; minimal effective dose [19]: 100 mg/kg; Activity [6]: Not toxic; MAD [20]: 300 mg/kg
[O-][n+]1cccc(Oc2ccccc2)c1	100 mg/kg	300 mg/kg	122%	45%	19%	Activity [21]: 1; Activity [22]: Not toxic; Activity [17]: Not toxic
CC(C)(C)c1cc[n+]([O-])cc1Oc1ccccc1	30 mg/kg	100 mg/kg				
[O-][n+]1ccc(C2CCCCC2)c(Oc2ccccc2)c1	> 300 mg/kg	300 mg/kg				
